Test results published in ChEMBL document CHEMBL4145607, “Tamarixetin Exhibits Anti-inflammatory Activity and Prevents Bacterial Sepsis by Increasing IL-10 Production” (J Nat Prod, 2018).
Calls of active or inactive are those of the source. The calls are words filed in the database; no cut-off is given here.

What was measured:
[1] = test system: Mus musculus; assay: Antiseptic activity in Balb/c mouse model of Escherichia coli K1 infection-induced sepsis assessed as increase in survival rate at 1 mg/kg, ip pretreated for 1 hr followed by Escherichia coli K1 infection measured up to 20 hrs relative to control; format: functional
[2] = test system: Mus musculus; assay: Antiseptic activity in Balb/c mouse model of Escherichia coli K1 infection-induced sepsis assessed as reduction in serum TNFalpha level at 1 mg/kg, ip pretreated for 1 hr followed by Escherichia coli K1 infection measured after 2 hrs by ELISA; format: functional, organism-based
In short: (§1)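 BALB/c mice received 1 mg·kg−1 i.p. 1 h before i.p. E. coli K1 RS218, 1 × 10^6 CFU per mouse. Serum was collected at 2 h, and TNF-α, IL-6 and IL-10 were quantified by sandwich ELISA. Means ± SEM.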

[3] = test system: Mus musculus; assay: Antiinflammatory activity in Balb/c mouse model of LPS-induced endotoxemia assessed as reduction in IL6 level in lungs at 1 mg/kg, ip pretreated for 1 hr followed by LPS-challenge measured after 12 hrs by ELISA; format: functional, organism-based
In short: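 BALB/c mice got 1 mg·kg−1 i.p. 1 h before i.p. LPS 10 mg·kg−1. After 12 h, TNF-α and IL-6 in lung lysates were measured by sandwich ELISA. Means ± SEM.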

[4] = test system: Mus musculus; assay: Antiseptic activity in Balb/c mouse model of Escherichia coli K1 infection-induced sepsis assessed as reduction in bacterial count in liver at 1 mg/kg, ip pretreated for 1 hr followed by Escherichia coli K1 infection measured after 12 hrs; format: functional, organism-based
In short: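 Pretreatment was 1 mg·kg−1 i.p. 1 h before i.p. E. coli K1 (1 × 10^6 CFU per mouse) in BALB/c mice. At 12 h, lungs, liver and kidneys were homogenized in PBS and diluted 1:1000. 10 μL was plated on LB agar, incubated 24 h at 37 °C, and colonies counted.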

[5] = test system: BMDC; assay: Inhibition of Escherichia coli DH5alpha infection-induced immune response in C57BL/6 mouse BMDC assessed as increase in IL10 secretion at 25 uM pretreated for 60 to 120 mins followed by Escherichia coli DH5alpha infection for 6 hrs by ELISA; format: functional, cell-based
In short: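 C57BL/6 BMDCs received 25 μM compound and E. coli DH5α, 3 × 10^6 CFU·mL−1. Schedules were: compound 30 min before a 6 h infection; co-addition for 6 h; or compound for 30, 60, 90 or 120 min plus 6 h infection. Supernatant TNF-α, IL-6, IL-10 and IL-12p70 were measured by ELISA. At least three experiments in triplicate.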

[6] = test system: BMDC; assay: Inhibition of LPS-induced immune response in C57BL/6 mouse BMDC assessed as reduction in IL-6 secretion up to 25 uM pretreated for 30 mins followed by LPS-challenge measured after 6 hrs by ELISA; format: functional, cell-based
In short: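 Mouse BMDCs (female C57BL/6 bone marrow, GM-CSF-derived, ≥90% CD11c+ on day 7) pretreated 30 min with graded compound concentrations, then stimulated with LPS 50 ng/mL for 6 h. Supernatant TNF-α, IL-6, IL-10 and IL-12p70 quantified by sandwich ELISA. Mean ± SEM vs LPS-only cells; experiments repeated at least three times.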

[7] = molecular target: T1, Toll-like receptor 4 (Mus musculus) (UniProt Q9QUK6); assay: Inhibition of LPS-induced TLR4 activation in C57BL/6 mouse BMDC assessed as reduction in COX2 expression at 25 uM pretreated for 30 mins followed by LPS-challenge measured after 15 to 90 mins by Western blot analysis; format: cell-based
T1 sequence (whole entry): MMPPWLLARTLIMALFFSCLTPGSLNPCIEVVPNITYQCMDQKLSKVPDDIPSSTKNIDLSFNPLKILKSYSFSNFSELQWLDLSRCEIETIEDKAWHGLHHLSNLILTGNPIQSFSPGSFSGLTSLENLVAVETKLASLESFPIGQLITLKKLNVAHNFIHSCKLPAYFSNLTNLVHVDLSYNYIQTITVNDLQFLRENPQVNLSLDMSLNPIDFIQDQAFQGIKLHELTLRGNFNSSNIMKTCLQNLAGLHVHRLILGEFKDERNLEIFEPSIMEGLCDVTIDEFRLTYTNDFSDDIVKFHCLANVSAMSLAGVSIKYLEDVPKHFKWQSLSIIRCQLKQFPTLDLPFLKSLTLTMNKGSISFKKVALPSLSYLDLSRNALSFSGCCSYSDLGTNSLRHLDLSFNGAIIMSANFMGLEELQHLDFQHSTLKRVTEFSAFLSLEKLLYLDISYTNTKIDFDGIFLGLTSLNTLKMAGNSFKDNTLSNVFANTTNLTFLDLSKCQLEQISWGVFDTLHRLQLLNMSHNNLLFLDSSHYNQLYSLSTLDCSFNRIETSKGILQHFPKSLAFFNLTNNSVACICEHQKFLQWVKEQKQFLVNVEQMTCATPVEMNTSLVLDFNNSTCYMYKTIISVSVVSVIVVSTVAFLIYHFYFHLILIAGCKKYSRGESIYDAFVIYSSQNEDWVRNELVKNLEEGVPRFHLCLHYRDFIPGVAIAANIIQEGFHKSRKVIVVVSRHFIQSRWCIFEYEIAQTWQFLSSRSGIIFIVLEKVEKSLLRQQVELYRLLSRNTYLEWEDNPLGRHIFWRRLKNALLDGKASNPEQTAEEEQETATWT
In short: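 BMDCs were pretreated 30 min with 25 μM compound, then stimulated with LPS 50 ng·mL−1 for the indicated times. Lysates (25 μg protein) were run on 10% SDS-PAGE and immunoblotted for phospho/total ERK, JNK, p38 and Akt, plus COX-2, IκBα and α-tubulin, with ECL detection. Representative of three experiments.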

[8] = test system: Mus musculus; assay: Antiseptic activity in Balb/c mouse model of Escherichia coli K1 infection-induced sepsis assessed as increase in serum IL10 level at 1 mg/kg, ip pretreated for 1 hr followed by Escherichia coli K1 infection measured after 2 hrs by ELISA; format: functional, organism-based; in short: as §1
[9] = test system: Mus musculus; assay: Antiinflammatory activity in Balb/c mouse model of LPS-induced endotoxemia assessed as increase in IL10 producing dendritic cells in splenocyte at 1 mg/kg, ip pretreated for 1 hr followed by LPS-challenge measured after 12 hrs by flow cytometric analysis; format: functional, organism-based
[10] = test system: BMDC; assay: Inhibition of LPS-induced immune response in C57BL/6 mouse BMDC assessed as reduction in TNFalpha secretion at 25 uM treated 6 hrs post LPS-challenge measured after 60 to 120 mins by ELISA; format: functional, cell-based
In short: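 Bone marrow DCs from 6-week-old female C57BL/6 mice, RBC-lysed, cultured in RPMI-1640/10% FBS with 10 ng/mL rmGM-CSF, 37 °C, 5% CO2. Cells given LPS 50 ng/mL for 6 h, then 25 μM compound added for 30, 60, 90 or 120 min. Supernatant TNF-α, IL-6, IL-10, IL-12p70 measured by sandwich ELISA. Mean ± SEM, compared with LPS-only DCs.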

[11] = test system: Mus musculus; assay: Antiinflammatory activity in Balb/c mouse model of LPS-induced endotoxemia assessed as increase in IL10 producing B10 population in splenocyte at 1 mg/kg, ip pretreated for 1 hr followed by LPS-challenge measured after 12 hrs by flow cytometric analysis; format: functional, organism-based

## COc1ccc(-c2oc3cc(O)cc(O)c3c(=O)c2O)cc1O [TAMARIXETIN]
[1]
  Activity: 60%
[2]
  Activity: Active
[3]
  Activity: Active
[4]
  Activity: Active
[5]
  inhibition: inactive
[6]
  inhibition: Active
[7]
  inhibition: Active
[8]
  Activity: Active
[9]
  Activity: Active
[10]
  inhibition: inactive
[11]
  Activity: Active
